# Measured values published in ChEMBL document CHEMBL4261527, “Benzylsulfanyl benzo-heterocycle amides and hydrazones as new agents against drug-susceptible and resistant Mycobacterium tuberculosis” (Medchemcomm, 2017).
# Columns and labels:
# [1] = Cytotoxicity against African green monkey Vero cells assessed as cell viability at 1.25 ug/ml after 72 hrs by CCK8 assay (reference value: 100%); assay type: cell-based; details: chlorocebus sabaeus, read-out: Activity
# Outline: (§1)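 Vero cells exposed to 0.01–20 μg/mL compound; vehicle control 0.625% DMSO set as 100%. Result given as percent cell viability.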
# [2] = Stability in human liver microsomes assessed as parent compound remaining after 15 mins by LC-MS/MS analysis; assay type: ADME, microsome; details: read-out: Stability
# Outline: (§2)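 Compound incubated with human liver microsomes; percent remaining measured at 15, 30 and 60 min, relative to the amount at 0 min taken as 100%.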
# [3] = Cytotoxicity against African green monkey Vero cells assessed as cell viability at 5 ug/ml after 72 hrs by CCK8 assay (reference value: 100%); assay type: cell-based; details: chlorocebus sabaeus, read-out: Activity; outline: as §1
# [4] = test system: Mycobacterium tuberculosis; assay: Antimycobacterial activity against p-aminosalicyclic acid-resistant Mycobacterium tuberculosis ATCC 35821 by resazurin dye based fluorimetric method; assay type: functional
# [5] = test system: Mycobacterium tuberculosis; assay: Antimycobacterial activity against drug-susceptible Mycobacterium tuberculosis clinical isolate; assay type: functional
# Outline: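 Clinical isolates coded 960 (drug-susceptible), 330 (MDR) and 431 (XDR); MIC reported in μM.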
# [6] = test system: Mycobacterium tuberculosis; assay: Antimycobacterial activity against Mycobacterium tuberculosis H37Rv ATCC 27294 measured after 7 days by microplate alamar blue assay; assay type: functional; details: H37Rv ATCC 27294, 168 h
# Outline: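 Mtb H37Rv (ATCC 27294) grown in Middlebrook 7H12 broth; MIC read by Microplate Alamar Blue Assay (MABA).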
# [7] = Cytotoxicity against African green monkey Vero cells assessed as cell viability at 0.625 ug/ml after 72 hrs by CCK8 assay (reference value: 100%); assay type: cell-based; details: chlorocebus sabaeus, read-out: Activity; outline: as §1
# [8] = Cytotoxicity against African green monkey Vero cells assessed as cell viability at 0.078 ug/ml after 72 hrs by CCK8 assay (reference value: 100%); assay type: cell-based; details: chlorocebus sabaeus, read-out: Activity; outline: as §1
# [9] = Cytotoxicity against African green monkey Vero cells assessed as cell viability at 10 ug/ml after 72 hrs by CCK8 assay (reference value: 100%); assay type: cell-based; details: chlorocebus sabaeus, read-out: Activity; outline: as §1
# [10] = Stability in human liver microsomes assessed as parent compound remaining after 30 mins by LC-MS/MS analysis; assay type: ADME, microsome; details: read-out: Stability; outline: as §2
# [11] = Cytotoxicity against African green monkey Vero cells assessed as cell viability at 0.039 ug/ml after 72 hrs by CCK8 assay (reference value: 100%); assay type: cell-based; details: chlorocebus sabaeus, read-out: Activity; outline: as §1
# [12] = Stability in human liver microsomes assessed as parent compound remaining after 60 mins by LC-MS/MS analysis; assay type: ADME, microsome; details: read-out: Stability; outline: as §2
# [13] = Cytotoxicity against African green monkey Vero cells assessed as cell viability at 0.02 ug/ml after 72 hrs by CCK8 assay (reference value: 100%); assay type: cell-based; details: chlorocebus sabaeus, read-out: Activity; outline: as §1
# [14] = Cytotoxicity against African green monkey Vero cells assessed as cell viability at 0.312 ug/ml after 72 hrs by CCK8 assay (reference value: 100%); assay type: cell-based; details: chlorocebus sabaeus, read-out: Activity; outline: as §1
# [15] = Cytotoxicity against African green monkey Vero cells assessed as cell viability at 0.156 ug/ml after 72 hrs by CCK8 assay (reference value: 100%); assay type: cell-based; details: chlorocebus sabaeus, read-out: Activity; outline: as §1
# [16] = Cytotoxicity against African green monkey Vero cells assessed as cell viability at 20 ug/ml after 72 hrs by CCK8 assay (reference value: 100%); assay type: cell-based; details: chlorocebus sabaeus, read-out: Activity; outline: as §1
# [17] = Cytotoxicity against African green monkey Vero cells assessed as cell viability at 2.5 ug/ml after 72 hrs by CCK8 assay (reference value: 100%); assay type: cell-based; details: chlorocebus sabaeus, read-out: Activity; outline: as §1
# [18] = Cytotoxicity against African green monkey Vero cells assessed as cell viability at 0.01 ug/ml after 72 hrs by CCK8 assay (reference value: 100%); assay type: cell-based; details: chlorocebus sabaeus, read-out: Activity; outline: as §1
structure (smiles),measurement,setting,value
O=C(N/N=C/c1ccc(CSc2nc3ccccc3o2)cc1)c1ccncc1,"viability at 72 h, 1.25 ug/ml",[1],123%
same,remaining at 0.25 h,[2],90.1%
same,"viability at 72 h, 5 ug/ml",[3],123%
same,MIC,[4],0.312 µg/mL
same,MIC,[5],0.2 µM
same,MIC,[6],0.24 µM
same,"viability at 72 h, 0.625 ug/ml",[7],118%
same,"viability at 72 h, 0.078 ug/ml",[8],119%
same,"viability at 72 h, 10 ug/ml",[9],130%
same,remaining at 0.5 h,[10],76.5%
same,"viability at 72 h, 0.039 ug/ml",[11],127%
same,remaining at 1 h,[12],66.6%
same,"viability at 72 h, 0.02 ug/ml",[13],127%
same,"viability at 72 h, 0.312 ug/ml",[14],120%
same,"viability at 72 h, 0.156 ug/ml",[15],122%
same,"viability at 72 h, 20 ug/ml",[16],109%
same,"viability at 72 h, 2.5 ug/ml",[17],123%
same,"viability at 72 h, 0.01 ug/ml",[18],127%
O=C(NCc1ccc(CSc2nc3ccccc3s2)cc1)c1ccncc1,MIC,[6],> 128 µM
O=C(NCc1ccc(CSc2nc3ccccc3o2)cc1)c1cccnc1,MIC,[6],58.2 µM
O=C(N/N=C/c1ccc(CSc2nc3ccccc3o2)cc1)c1cccnc1,MIC,[6],24.8 µM
O=C(NCc1ccc(CSc2nc3ccccc3[nH]2)cc1)c1cccnc1,MIC,[6],60.3 µM
O=C(N/N=C/c1ccc(CSc2nc3ccccc3[nH]2)cc1)c1ccncc1,"viability at 72 h, 1.25 ug/ml",[1],119%
same,remaining at 0.25 h,[2],76.5%
same,"viability at 72 h, 5 ug/ml",[3],113%
same,MIC,[4],0.312 µg/mL
same,MIC,[5],0.2 µM
same,MIC,[6],0.23 µM
same,"viability at 72 h, 0.625 ug/ml",[7],112%
same,"viability at 72 h, 0.078 ug/ml",[8],116%
same,"viability at 72 h, 10 ug/ml",[9],107%
same,remaining at 0.5 h,[10],62%
same,"viability at 72 h, 0.039 ug/ml",[11],115%
same,remaining at 1 h,[12],44.6%
same,"viability at 72 h, 0.02 ug/ml",[13],116%
same,"viability at 72 h, 0.312 ug/ml",[14],111%
same,"viability at 72 h, 0.156 ug/ml",[15],115%
same,"viability at 72 h, 20 ug/ml",[16],107%
same,"viability at 72 h, 2.5 ug/ml",[17],114%
same,"viability at 72 h, 0.01 ug/ml",[18],119%
O=C(NCc1ccc(CSc2nc3ccccc3o2)cc1)c1ccncc1,MIC,[5],16 µM
same,MIC,[6],0.9 µM
O=C(NCc1ccc(CSc2nc3ccccc3s2)cc1)c1cccnc1,MIC,[6],> 128 µM
O=C(N/N=C/c1ccc(CSc2nc3ccccc3s2)cc1)c1ccncc1,"viability at 72 h, 1.25 ug/ml",[1],103%
same,remaining at 0.25 h,[2],76.3%
same,"viability at 72 h, 5 ug/ml",[3],103%
same,MIC,[4],0.625 µg/mL
same,MIC,[5],0.2 µM
same,MIC,[6],0.24 µM
same,"viability at 72 h, 0.625 ug/ml",[7],94%
same,"viability at 72 h, 0.078 ug/ml",[8],99%
same,"viability at 72 h, 10 ug/ml",[9],96%
same,remaining at 0.5 h,[10],57.2%
same,"viability at 72 h, 0.039 ug/ml",[11],99%
same,remaining at 1 h,[12],34%
same,"viability at 72 h, 0.02 ug/ml",[13],103%
same,"viability at 72 h, 0.312 ug/ml",[14],98%
same,"viability at 72 h, 0.156 ug/ml",[15],97%
same,"viability at 72 h, 20 ug/ml",[16],91%
same,"viability at 72 h, 2.5 ug/ml",[17],101%
same,"viability at 72 h, 0.01 ug/ml",[18],97%
O=C(N/N=C/c1ccc(CSc2nc3ccccc3[nH]2)cc1)c1cccnc1,MIC,[6],114 µM
O=C(N/N=C/c1ccc(CSc2nc3ccccc3s2)cc1)c1cccnc1,MIC,[6],> 128 µM
O=C(NCc1ccc(CSc2nc3ccccc3[nH]2)cc1)c1ccncc1,MIC,[6],120 µM
COc1cc(/C=N/NC(=O)c2ccncc2)ccc1O [FTIVAZIDE],"viability at 72 h, 1.25 ug/ml",[1],105%
same,"viability at 72 h, 5 ug/ml",[3],100%
same,MIC,[4],0.312 µg/mL
same,MIC,[5],0.25 µM
same,"viability at 72 h, 0.625 ug/ml",[7],100%
same,"viability at 72 h, 0.078 ug/ml",[8],114%
same,"viability at 72 h, 10 ug/ml",[9],95%
same,"viability at 72 h, 0.02 ug/ml",[13],105%
same,"viability at 72 h, 0.312 ug/ml",[14],103%
same,"viability at 72 h, 0.156 ug/ml",[15],96%
same,"viability at 72 h, 20 ug/ml",[16],90%
same,"viability at 72 h, 2.5 ug/ml",[17],110%
same,"viability at 72 h, 0.01 ug/ml",[18],95%
NNC(=O)c1ccncc1 [ISONIAZID],MIC,[5],0.5 µM
same,MIC,[6],0.81 µM
COc1c(N2C[C@@H]3CCCN[C@@H]3C2)c(F)cc2c(=O)c(C(=O)O)cn(C3CC3)c12 [MOXIFLOXACIN],MIC,[6],0.5 µM
O=[N+]([O-])c1cn2c(n1)OC[C@@H](OCc1ccc(OC(F)(F)F)cc1)C2 [PRETOMANID],MIC,[6],0.44 µM
CO[C@H]1/C=C/O[C@@]2(C)Oc3c(C)c(O)c4c(O)c(c(/C=N/N5CCN(C)CC5)c(O)c4c3C2=O)NC(=O)/C(C)=C\C=C\[C@H](C)[C@H](O)[C@@H](C)[C@@H](O)[C@@H](C)[C@H](OC(C)=O)[C@@H]1C [RIFAMPIN],MIC,[5],0.07 µM
same,MIC,[6],0.08 µM
CN[C@@H]1[C@H](O[C@H]2[C@H](O[C@H]3[C@H](O)[C@@H](O)[C@H](N=C(N)N)[C@@H](O)[C@@H]3N=C(N)N)O[C@@H](C)[C@]2(O)C=O)O[C@@H](CO)[C@H](O)[C@H]1O [STREPTOMYCIN],MIC,[6],0.48 µM
